The values below come from ChEMBL document CHEMBL1240329, “Identification and mechanistic characterization of low-molecular-weight inhibitors for HuR” (Nat Chem Biol, 2007).

In series [1] the test system is PBMC. Nature of the series: Inhibition of HuR in anti-CD3 and anti-CD28-stimulated human PBMC assessed as reduction of cytoplasmic protein level after 48 hrs by confocal microscopy. The series is classed as functional, cell-based.
The subject of series [2] is Monocyte. Description: Inhibition of IL-6 expression in LPS/INF-gamma-stimulated human primary monocytes up to 30 uM by ELISA. The series is classed as functional. For orientation: ELISA stands for enzyme-linked immunosorbent assay.
For series [3], the system named is Monocyte. Description: Inhibition of IL1-beta expression in LPS/INF-gamma-stimulated human primary monocytes up to 30 uM by ELISA. The format is functional.
Series [4] deals with Monocyte. Description: Inhibition of IL1-beta expression in LPS/INF-gamma-stimulated human primary monocytes by ELISA. The series is classed as functional.
Series [5] has as its system Monocyte. Nature of the series: Inhibition of COX-2 expression in LPS/INF-gamma-stimulated human primary monocytes up to 30 uM by ELISA. The series is classed as functional.
The test system of series [6] is Monocyte. Nature of the series: Inhibition of COX-2 gene expression in LPS/INF-gamma-stimulated human primary monocytes up to 30 uM by RT-PCR analysis. The format is functional.
Series [7] concerns Monocyte. Nature of the series: Inhibition of IL1-beta gene expression in LPS/INF-gamma-stimulated human primary monocytes up to 30 uM by RT-PCR analysis. The format is functional.
Series [8] is described as follows: Cytotoxicity against human PBMC assessed as cell viability at 50 uM after 48 hrs relative control. The format is cell-based. The following applies: read-out: Activity. Put shortly: (§1)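 Freshly isolated human PBMCs activated with soluble anti-CD3 plus anti-CD28 and exposed to compound for 48 h. Viability expressed as percent of DMSO control.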
The subject of series [9] is Monocyte. Description: Inhibition of IL-6 gene expression in LPS/INF-gamma-stimulated human primary monocytes up to 30 uM by RT-PCR analysis. The format is functional.
For series [10], the target named is T1, ELAV-like protein 1 (Homo sapiens, UniProt Q15717). Nature of the series: Inhibition of recombinant full length HuR assessed as inhibition of protein-IL-2 A/U-rich element interaction-associated release of particle number at 2 uM by 2D-FIDA.
Series [11] concerns Monocyte. Nature of the series: Inhibition of IL-6 expression in LPS/INF-gamma-stimulated human primary monocytes by ELISA. The format is functional.
Series [12] deals with T1, ELAV-like protein 1. Description: Inhibition of recombinant HuR RRM1/RRM2 domain assessed as protein dimerization with TMR-labeled A/U-rich element of IL-2 by confocal fluctuation spectroscopy.
Series [13] has as its target T1, ELAV-like protein 1. Description: Inhibition of recombinant HuR RRM1/RRM2 domain assessed as protein interaction with TMR-labeled A/U-rich element of TNFalpha by confocal fluctuation spectroscopy. Put shortly:
(§2)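 Binding followed as fluorescence anisotropy by 2D-FIDA, converted to fraction bound. Inhibition curves simulated from the fitted HuR–RNA Kd, with actual RNA, HuR and compound levels as boundary conditions. Ten measurements averaged; at least three independent experiments.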

For series [14], the system named is PBMC. Description: Inhibition of HuR in anti-CD3 and anti-CD28-stimulated human PBMC assessed as reduction of cytoplasmic protein level at 25 uM after 48 hrs by confocal microscopy. The format is functional, cell-based.
In series [15] the target is T1, ELAV-like protein 1. Description: Inhibition of recombinant HuR RRM1/RRM2 domain assessed as protein dimerization with TMR-labeled A/U-rich element of TNFalpha by confocal fluctuation spectroscopy.
Series [16] is described as follows: Cytotoxicity against human PBMC assessed as cell viability at 25 uM after 48 hrs relative control. The series is classed as cell-based. The conditions noted are these: read-out: Activity. In short, it runs like this: as §1
Series [17] concerns Monocyte. Description: Inhibition of IL1-beta gene expression in LPS/INF-gamma-stimulated human primary monocytes by RT-PCR analysis.
Series [18] has as its target T1, ELAV-like protein 1. Description: Inhibition of recombinant HuR RRM1/RRM2 domain assessed as protein interaction with TMR-labeled A/U-rich element of IL-2 by confocal fluctuation spectroscopy. In short, it runs like this: as §2
Series [19] has as its system Monocyte. Nature of the series: Inhibition of COX-2 expression in LPS/INF-gamma-stimulated human primary monocytes by ELISA. The format is functional.
In series [20] the test system is Monocyte. Description: Inhibition of COX-2 gene expression in LPS/INF-gamma-stimulated human primary monocytes by RT-PCR analysis.
In series [21] the target is T1, ELAV-like protein 1. Description: Binding affinity recombinant HuR RRM1/RRM2 domain by confocal fluctuation spectroscopy. In short, it runs like this:
as §2

Series [22] relates to Monocyte. Nature of the series: Inhibition of IL-6 gene expression in LPS/INF-gamma-stimulated human primary monocytes by RT-PCR analysis.
Series [23] deals with Myosin light chain kinase, smooth muscle (Homo sapiens, UniProt Q15746). Description: Inhibition of MYLK.

Calls of active or inactive are those of the source. The calls are words filed in the database; no cut-off is given here.

T1 sequence (Q15717 whole entry): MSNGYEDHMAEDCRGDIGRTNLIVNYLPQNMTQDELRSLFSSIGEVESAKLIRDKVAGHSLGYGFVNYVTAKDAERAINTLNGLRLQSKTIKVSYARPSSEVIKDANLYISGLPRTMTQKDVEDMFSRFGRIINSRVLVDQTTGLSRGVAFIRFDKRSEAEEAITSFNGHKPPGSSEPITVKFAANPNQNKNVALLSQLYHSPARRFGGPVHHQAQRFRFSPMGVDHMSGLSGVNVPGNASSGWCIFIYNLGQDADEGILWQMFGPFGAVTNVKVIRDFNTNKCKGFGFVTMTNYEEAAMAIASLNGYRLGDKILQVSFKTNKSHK
Sequence of Myosin light chain kinase, smooth muscle (Q15746 whole entry): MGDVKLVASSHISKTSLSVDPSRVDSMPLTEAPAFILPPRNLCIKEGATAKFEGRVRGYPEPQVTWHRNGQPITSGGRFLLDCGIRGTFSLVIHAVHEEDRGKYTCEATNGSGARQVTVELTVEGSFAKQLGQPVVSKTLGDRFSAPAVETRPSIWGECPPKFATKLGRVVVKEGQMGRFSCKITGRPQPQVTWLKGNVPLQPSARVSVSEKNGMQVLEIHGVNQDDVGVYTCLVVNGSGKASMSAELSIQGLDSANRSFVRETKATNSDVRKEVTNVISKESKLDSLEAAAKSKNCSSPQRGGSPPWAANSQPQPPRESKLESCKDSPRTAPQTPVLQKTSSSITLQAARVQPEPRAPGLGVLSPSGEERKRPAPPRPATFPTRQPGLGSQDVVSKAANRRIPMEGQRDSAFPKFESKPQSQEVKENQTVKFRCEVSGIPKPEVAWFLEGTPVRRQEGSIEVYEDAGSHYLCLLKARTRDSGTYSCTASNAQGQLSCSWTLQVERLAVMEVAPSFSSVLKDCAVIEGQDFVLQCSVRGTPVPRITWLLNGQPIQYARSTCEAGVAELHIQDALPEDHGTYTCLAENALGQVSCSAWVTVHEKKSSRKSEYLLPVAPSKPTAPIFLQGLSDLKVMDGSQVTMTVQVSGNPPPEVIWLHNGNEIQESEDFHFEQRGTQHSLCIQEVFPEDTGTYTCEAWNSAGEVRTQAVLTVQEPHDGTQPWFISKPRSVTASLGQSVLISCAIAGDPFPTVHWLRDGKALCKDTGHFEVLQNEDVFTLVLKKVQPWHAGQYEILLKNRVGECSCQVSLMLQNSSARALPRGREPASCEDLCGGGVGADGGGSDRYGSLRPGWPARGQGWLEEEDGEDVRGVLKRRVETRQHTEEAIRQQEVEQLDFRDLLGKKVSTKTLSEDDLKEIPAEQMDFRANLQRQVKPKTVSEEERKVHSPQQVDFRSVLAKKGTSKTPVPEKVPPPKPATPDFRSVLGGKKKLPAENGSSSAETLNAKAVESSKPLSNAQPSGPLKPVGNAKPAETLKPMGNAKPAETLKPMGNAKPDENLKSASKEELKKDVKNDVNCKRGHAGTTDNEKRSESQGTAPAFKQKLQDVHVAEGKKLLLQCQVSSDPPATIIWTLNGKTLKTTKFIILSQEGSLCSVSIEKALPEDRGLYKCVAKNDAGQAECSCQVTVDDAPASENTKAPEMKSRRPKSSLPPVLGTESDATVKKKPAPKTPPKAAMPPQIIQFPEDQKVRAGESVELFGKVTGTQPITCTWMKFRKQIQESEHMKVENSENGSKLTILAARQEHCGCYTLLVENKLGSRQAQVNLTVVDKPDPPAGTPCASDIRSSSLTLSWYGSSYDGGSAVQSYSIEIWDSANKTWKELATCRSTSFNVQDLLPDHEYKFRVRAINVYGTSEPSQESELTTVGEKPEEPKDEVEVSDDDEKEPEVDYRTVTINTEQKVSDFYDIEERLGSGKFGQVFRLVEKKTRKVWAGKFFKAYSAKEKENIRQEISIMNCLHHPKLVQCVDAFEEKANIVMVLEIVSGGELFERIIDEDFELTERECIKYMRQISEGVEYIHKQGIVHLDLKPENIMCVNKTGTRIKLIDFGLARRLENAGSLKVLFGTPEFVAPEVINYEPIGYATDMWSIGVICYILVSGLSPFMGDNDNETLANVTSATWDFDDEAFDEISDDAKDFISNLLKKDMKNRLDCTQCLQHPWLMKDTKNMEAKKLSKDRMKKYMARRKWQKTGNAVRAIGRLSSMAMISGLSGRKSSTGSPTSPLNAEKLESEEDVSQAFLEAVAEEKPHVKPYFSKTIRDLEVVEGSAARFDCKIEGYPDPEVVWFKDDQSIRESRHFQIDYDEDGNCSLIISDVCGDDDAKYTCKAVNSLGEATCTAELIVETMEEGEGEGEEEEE

On to `Cc1cc(O)c2c(O)cccc2c1-c1cc(=O)cc(O)o1` [DEHYDROMUTACTIN], for which the inhibition result with PBMC [1] is “Dose-dependent effect”. Also, the inhibition entry in the series on Monocyte [2], with Monocyte [3], with Monocyte [4], with Monocyte [5], with Monocyte [6] and with Monocyte [7] was “inactive” each time. In addition, the inhibition entry with Monocyte [9] is “inactive”. For the same compound, in series [8], the viability at 48 h, 50 µM is 97%.

As to `Cc1cc(O)cc2oc(Cc3cc(O)cc(=O)o3)cc(=O)c12`, the inhibition result in the series with Monocyte [2], in the series with Monocyte [3], with Monocyte [4], in the series with Monocyte [5], in the series on Monocyte [6] and with Monocyte [9] was “inactive” each time.

What is called Kd is a measure of binding affinity in units of concentration. As a reminder, the IC50 is the concentration at which inhibition is half-maximal. Read a high IC50 as weaker potency. As for `Cc1occ2c1C(=O)c1c(O)ccc(O)c1C2`, at ELAV-like protein 1 [10], the inhibition result is “Active”. The inhibition entry in the series on Monocyte [11], in the series with Monocyte [4] and in the series on Monocyte [19] was “Dose-dependent effect” throughout. Further, the Kd worked out at 0.1 nM on ELAV-like protein 1 [12]; 14 nM on ELAV-like protein 1 [13]; 0.1 nM on ELAV-like protein 1 [15]; 230 nM at ELAV-like protein 1 [18]; 420 nM at ELAV-like protein 1 [21]. In the series with PBMC [14], the inhibition result is “inactive”. In series [16], the viability at 48 h, 25 µM was 94%. In addition, the IC50 in the series on Monocyte [17] worked out at 3700 nM; with Monocyte [20] it was 2100 nM; with Monocyte [22] it was 2400 nM; in series [23], 10000 nM.

On to `Cc1cc(O)cc2cc3c(c(O)c12)C(=O)CCC3O` (stereo unspecified), for which the inhibition result with PBMC [1] was “inactive”.
